Bioassay records deposited in PubChem by several laboratories.
The list is not random: actives were taken first. Their share in the collection is about 2%.
PG9 Ab binder – binds the HIV-1 gp120 antibody PG9; TR-FRET gp120-PG9 antibody binding; 360,000 compounds, 0.43% hits; AID 624416; inhibition, % at 6.7 µM; in the data active = inhibition above about 8.5%
Rev-erbA mod – Rev-erb alpha (human) modulation. 370,000 compounds, 0.79% hits. AID 1259318. Rev-erbα–FITC-DNA binding, fluorescence polarization, 90 min. activity, % at 10 µM. P20393;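 active = activity above about 14%, limit read from the data; passing the limit was not always enough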
Neddylation inh – blocks human cullin neddylation; P61081+Q13564; TR-FRET cullin neddylation, biochemical; calls only at 25 µM; 360,000 compounds, 0.58% hits; AID 651699; in the data active = inhibition above about 36%
NR2E3 ag-1 – activates human photoreceptor nuclear receptor NR2E3; Q9Y5X4; GST-NR2E3/biotin-RetCOR TR-FRET, 1536-well; inhibition of corepressor binding, % at 4.78 µM; 320,000 compounds, 0.12% hits; AID 2300;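 active = percent inhibition above the cutoff of mean plus 3 SD of all tested compounds, set per screening campaign, cut at about 20% in these data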
Target sequence (Q9Y5X4 whole entry, looked up): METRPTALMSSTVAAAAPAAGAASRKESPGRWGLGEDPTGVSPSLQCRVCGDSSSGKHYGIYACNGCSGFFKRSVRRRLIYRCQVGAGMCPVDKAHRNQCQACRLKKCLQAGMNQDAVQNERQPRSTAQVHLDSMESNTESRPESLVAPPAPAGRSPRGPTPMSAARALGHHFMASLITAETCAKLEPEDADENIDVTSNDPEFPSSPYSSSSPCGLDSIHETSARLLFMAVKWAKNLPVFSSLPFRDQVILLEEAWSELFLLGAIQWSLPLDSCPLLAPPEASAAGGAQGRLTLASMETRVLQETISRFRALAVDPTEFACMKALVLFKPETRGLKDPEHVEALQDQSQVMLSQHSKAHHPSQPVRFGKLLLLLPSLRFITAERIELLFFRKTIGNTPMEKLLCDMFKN
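Test system: GST-NR2E3 and biotin-RetCOR proteins | Quantity: 1.35 nM GST-tagged NR2E3 final | Medium: Tris pH 7.5 | Also added: 7 nM biotin-RetCOR | Dosing: Compound at 4.8 µM, single dose | Timing: 5 h at 4 °C | Detection: Time-resolved FRET | Read-out basis: Percent inhibition | Benchmarks: Biotin wells as high control, 0.6% DMSO wells as low control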
NR2E3 ag-2 – activates human NR2E3 receptor | CHO-S Gal4-NCOR/VP16-NR2E3 two-hybrid, luciferase | inhibition of corepressor binding, % at 3.98 µM | 360,000 compounds, 0.35% hits | AID 602229;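 active = inhibition above the mean of all tested compounds plus 3 SD, cut at about 70% in these data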;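 note: higher means lower luciferase signal from less NR2E3 corepressor binding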
NR2E3 ag conf – confirmation of human NR2E3 agonists; shares compounds with NR2E3 ag-2; CHO-S mammalian two-hybrid NR2E3-NCOR, luciferase luminescence; inhibition, % at 3.98 µM; 2,300 compounds, 51% hits;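 active = average inhibition above a cutoff equal to the mean inhibition of all tested compounds plus one SD, cut at about 70% in these data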
VP16 counter – GAL4-VP16 reporter inhibition in NR2E3 agonist counterscreen; shares compounds with NR2E3 ag-2; CHO-S GAL4-VP16 luciferase reporter, luminescence; inhibition, % at 3.98 µM; 2,300 compounds, 29% hits; AID 624379;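 active = mean inhibition above a cutoff equal to the average over all tested compounds plus one standard deviation, cut at about 70% in these data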;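 note: luciferase from a UAS reporter driven by GAL4-VP16 transactivation; higher means less reporter light so more repression of VP16 activity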
Each line names hits and unclear results; the compound was inactive in the other large screens (follow-up assays come after a bar, where shown).

COC(=O)[C@]12C[C@H](CC(=O)N3CCC(c4ccccc4)CC3)C(=O)N(Cc3ccccc3)C1=C[C@H](C1CCCC1)O[C@@H]2C	none (no result: Neddylation inh, NR2E3 ag-1, NR2E3 ag-2)
CCC(NC(=O)c1ccc2nc(Cc3ccc(OC)cc3)oc2c1)c1ccncc1 (centres undefined)	none | NR2E3 ag conf 83 | VP16 counter inactive
COc1ccccc1NC(=O)CSc1ncnc2c1oc1ccccc12	none
COc1ccc(NC(=O)CSc2nc3cccnc3n2C)cc1	none
O=C(O)CC1(CC(=O)Nc2cc(C(F)(F)F)cc(C(F)(F)F)c2)CCCCC1	none | NR2E3 ag conf 88 | VP16 counter inactive
CCOC(=O)c1c(C)nc2sc3c(=O)n(-c4ccc(OC)cc4)nnc3c2c1-c1ccc(OC)cc1	none
CNC(=S)Nc1ccc(OC)c(OC)c1	none
O=C1NC(=O)C(=Cc2ccc(Cl)cc2Cl)S1	none (no result: NR2E3 ag-1) | NR2E3 ag conf 91 | VP16 counter inactive
O=C(COC(=O)/C=C/c1ccccc1Cl)NC1CC1	none (no result: NR2E3 ag-1)
CC(=O)Nc1cc(C(F)(F)F)ccc1N1CCOCC1	none
COc1cc(S(=O)(=O)NCc2ccncc2)ccc1Br	NR2E3 ag-2 95 | NR2E3 ag conf 78 | VP16 counter inactive
CC(C)n1c(=S)[nH]c2scc(-c3cccs3)c2c1=O	none
Cc1ccccc1OCCn1cc(C(=S)N2CCCC2)c2ccccc21	none
Cc1ccc(OCc2nnc(SCc3nc4ccccc4[nH]3)n2Cc2ccco2)cc1	none | NR2E3 ag conf inactive | VP16 counter inactive
CCn1c2ccccc2c2cc(NC(=O)COC(=O)c3cc(F)cc(F)c3)ccc21	none (no result: PG9 Ab binder, Neddylation inh, NR2E3 ag-1, NR2E3 ag-2)
CC(=O)NC(c1ccccc1)c1cc([N+](=O)[O-])c2cccnc2c1O (centres undefined)	none | NR2E3 ag conf 94 | VP16 counter inactive
COc1cc(OC)c(OC)cc1CNC(=O)c1cccc(S(=O)(=O)N2CCc3ccccc3C2)c1	NR2E3 ag-2 91 (no result: NR2E3 ag-1) | NR2E3 ag conf 96 | VP16 counter 81
Cc1sc2ncnc(NC3CCN(Cc4ccccc4)CC3)c2c1C	NR2E3 ag-2 75 | NR2E3 ag conf 95 | VP16 counter 80
CN1C(=O)CS(=O)c2ccc(C(=O)NCCC3=CCCCC3)cc21 (centres undefined)	none | NR2E3 ag conf inactive | VP16 counter inactive
O=C(Nc1ccccc1)c1ccccc1NS(=O)(=O)c1ccc(Cl)s1	NR2E3 ag-2 102 | NR2E3 ag conf 99 | VP16 counter 86
Cc1cc(Br)c(S(=O)(=O)NCc2ccncc2)cc1C	NR2E3 ag-2 82 | NR2E3 ag conf 70 | VP16 counter inactive
Cc1ccc(S(=O)(=O)NCc2ccncc2)cc1C	none | NR2E3 ag conf 92 | VP16 counter 76
CCc1ccc2c(c1)C1(NN=C(c3cccc4ccccc34)S1)C(=O)N2 (centres undefined)	NR2E3 ag-2 79.7 | NR2E3 ag conf inactive | VP16 counter inactive
CC(C)Cc1ccc(C(C)C(=O)Nc2ccccc2O)cc1 (centres undefined)	NR2E3 ag-2 83 | NR2E3 ag conf 94 | VP16 counter 82
O=C1CCCN1CCCNc1ncnc2c1cnn2-c1ccc(Cl)cc1	none
CCOC(=O)C1(Cc2ccc(Cl)cc2)CCN(C(C)Cc2ccc(O)c(OC)c2)CC1 (centres undefined)	none | NR2E3 ag conf 86 | VP16 counter 75
CCCCN(CCCC)c1ccc(C(=O)c2ccccc2C(=O)O)c(O)c1	none | NR2E3 ag conf inactive | VP16 counter inactive
Cn1nnnc1Sc1ncnc2scc(-c3ccccc3C(F)(F)F)c12	none | NR2E3 ag conf inactive | VP16 counter inactive
COc1ccc(CN2C(=O)CCCC2(C)c2nnnn2-c2c(C)cccc2C)cc1OC (centres undefined)	none (no result: PG9 Ab binder, Neddylation inh, NR2E3 ag-1, NR2E3 ag-2)
CCC(=O)NC(c1cccs1)c1cc([N+](=O)[O-])c2cccnc2c1O (centres undefined)	none | NR2E3 ag conf 94 | VP16 counter inactive
Cc1ccc(CNc2ncnc3cc(Cl)ccc23)o1	none
O=C1NC(=O)C(c2ccc(F)cc2)N1 (centres undefined)	NR2E3 ag-2 107 | NR2E3 ag conf inactive | VP16 counter inactive
O=c1cc(C(F)(F)F)[nH]c2ccc(C(F)(F)F)cc12	NR2E3 ag-2 93.1 | NR2E3 ag conf 100.8 | VP16 counter 90.7
O=C(Cc1ccc(-c2ccccc2)cc1)Nc1ccccn1	NR2E3 ag-2 72 | NR2E3 ag conf inactive | VP16 counter inactive
CCCc1cc(=O)n2[nH]c(C)c(-c3ccccc3)c2n1	none (not shown: Neddylation inh)
O=C(NCc1ccc(F)c(F)c1)C1C2C=CC3(CN(Cc4ccccc4)C(=O)C13)O2 (centres undefined)	none (no result: PG9 Ab binder, Neddylation inh, NR2E3 ag-1, NR2E3 ag-2)
Cc1ccc(OCCN2CCC2(C)C(=O)NCc2ccc(C(F)(F)F)cc2)cc1 (centres undefined)	none (no result: NR2E3 ag-1) | NR2E3 ag conf inactive | VP16 counter inactive
O=C(CCCN1C(=O)/C(=C/c2ccccc2Cl)SC1=S)NNC(=O)c1ccccc1	none
COc1ccc(Cn2c(NC(=O)c3ccccc3)nc(Cc3ccccc3)c2-c2ccccc2)cc1	none (no result: PG9 Ab binder, Neddylation inh, NR2E3 ag-1, NR2E3 ag-2)
CC(=O)c1c(C)[nH]c(C(=O)C(C)Sc2nnc(NC3CC3)s2)c1C (centres undefined)	none | NR2E3 ag conf inactive | VP16 counter inactive
CN(Cc1ccccc1)S(=O)(=O)c1cccc(C(=O)OCc2cccc([N+](=O)[O-])c2)c1	none (no result: PG9 Ab binder, Neddylation inh, NR2E3 ag-1, NR2E3 ag-2)
CC1=C(C)/C(=N\OS(=O)(=O)c2ccc(C)cc2)C=CC1=O	NR2E3 ag-2 71.2 | NR2E3 ag conf inactive | VP16 counter inactive
Cc1ccn2c(NC3CCCC3)c(-c3ccccn3)nc2c1	Neddylation inh active | NR2E3 ag conf inactive | VP16 counter inactive
CCOC(=O)C1=CCN(S(=O)(=O)c2ccccc2F)C1c1ccc(Br)cc1 (centres undefined)	none (no result: Neddylation inh, NR2E3 ag-1, NR2E3 ag-2)
COc1ccc(C2CC(c3cccs3)=NN2C(=O)c2ccco2)cc1OC (centres undefined)	none
COCC1CCCCN1C(=O)c1cc(COc2ccc3ncccc3c2)on1 (centres undefined)	NR2E3 ag-2 104 | NR2E3 ag conf 91 | VP16 counter 76
COC(=O)[C@@]12C[C@@H](CC(=O)N3CCN(C(=O)c4ccco4)CC3)C(=O)N(Cc3ccccc3)C1=CCC(C)(C)C2	none (no result: NR2E3 ag-1, NR2E3 ag-2)
COc1ccc(CNC(=O)c2ccc(Cl)c(S(=O)(=O)N3CCOCC3)c2)cc1OC	none (no result: PG9 Ab binder, Rev-erbA mod) | NR2E3 ag conf inactive | VP16 counter inactive
Cc1ccc(CNc2ncnc3cc(Cl)ccc23)cc1	NR2E3 ag-2 87 | NR2E3 ag conf 90 | VP16 counter 71
COc1ccccc1S(=O)(=O)N(C)C[C@@H]1OCc2cn(nn2)CCCC(=O)N([C@H](C)CO)C[C@H]1C	none (no result: NR2E3 ag-1)
CCCCCSc1nncc(=O)[nH]1	none
N#Cc1nc(-c2cccc(Cl)c2)oc1N1CCC(C(N)=O)CC1	none (not shown: Neddylation inh)
